Source: PubChem
In the library only some 2.7% were active in any assay of this set; here they are far more common.
PREPL inhibitor: human PREPL enzyme inhibition; Q4J6C6; recombinant PREPL, fluorescence polarization activity-based probe; inhibition, % at 5.96 µM; 320,000 tested, 0.68% active; in the data active means inhibition above about 43%
Lipid droplet: modulators of hepatic lipid droplet formation; AML12 mouse hepatocytes, oleate lipid droplets, BODIPY imaging; inhibition, % at 6.5 µM; 240,000 tested, 0.4% active; AID 1656;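 active means lipid droplet intensity inhibited by at least 50%, with more than 500 cells counted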
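Assay system: AML12 mouse liver cells | Compound dosing: One dose, 6.5 µM compound | Read-out basis: Droplet intensity reduction, % inhibition | Measured by: Fluorescence imaging, 20x objective, two fields per well | Schedule: Overnight treatment with compound plus oleate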
HTR2A ag: activates the mouse 5-HT2A serotonin receptor; CHO-K1 mHTR2A beta-arrestin complementation, luminescence; percent of 30 µM serotonin response; activation, % at 7.6 µM; 360,000 tested, 0.66% active; AID 624169;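 active means activation above a run cutoff, the mean activation of all tested compounds plus 3 SD, cut at about 14% in these data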
MC4R antag cAMP: blocks human MC4R cAMP signaling; inhibition, % at 6.5 µM; MC4R-expressing cells, MTII-stimulated cAMP, LANCE TR-FRET; 360,000 tested, 0.48% active; AID 540295; P32245;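 active means inhibition above its plate's cutoff, the mean of tested wells on that plate plus 3 SD, cut at about 29% in these data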
Target sequence (P32245 whole entry, looked up): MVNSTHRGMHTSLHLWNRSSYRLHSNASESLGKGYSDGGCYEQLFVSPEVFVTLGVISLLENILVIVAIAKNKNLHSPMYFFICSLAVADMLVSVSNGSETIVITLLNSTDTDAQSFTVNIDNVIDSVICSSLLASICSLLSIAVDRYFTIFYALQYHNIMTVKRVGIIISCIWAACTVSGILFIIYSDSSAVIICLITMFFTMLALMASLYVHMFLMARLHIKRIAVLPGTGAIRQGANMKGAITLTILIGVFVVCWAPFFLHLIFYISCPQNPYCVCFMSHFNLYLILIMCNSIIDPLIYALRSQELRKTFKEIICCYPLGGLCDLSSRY
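Material: human MC4R-expressing U2OS cells. Probe or stimulus: Melanotan II challenge. Dosing: 6.5 µM single dose. Times: 30-min compound, 1-h challenge, 1-h detection, room temperature. Technique: TR-FRET with Eu-cAMP and labeled anti-cAMP, 671 nm. Replication: singlicate.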
MC4R ag barr: human MC4R agonism via beta-arrestin; U2OS MC4R beta-arrestin complementation, luminescence; percent of melanotan II response, DMSO zero; activation, % at 8.9 µM; 360,000 tested, 0.98% active;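 active means activation above a per-plate cutoff, the mean activation of sample wells on that plate plus 3 SD, cut at about 8% in these data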
NTR1 agonist: agonists of human neurotensin receptor NTR1 | P30989 | NTR1-U2OS beta-arrestin-GFP spot imaging, agonist mode | activation, % at 20 µM | 330,000 tested, 0.17% active | AID 493036;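 active means activation at or above 40% of the spot to cytoplasm intensity ratio, with at least 20 cells analyzed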
Of the large screens only hits and unclear results are named; the others gave an inactive call.

CC1CCN(S(=O)(=O)c2ccc3c(c2)N(CC(=O)NCCCN2CC(C)CC(C)C2)C(=O)CS3)CC1 (configuration not stated)	none
CCOc1ccc(CCNC(=O)CSc2nn(-c3ccc(C)c(Cl)c3)c(=S)s2)cc1OCC	Lipid droplet 69.7
CCOC(=O)Cc1ccc(Nc2nc(NCc3ccccc3)nc3ccsc23)cc1	MC4R ag barr 8.5 (no result: PREPL inhibitor, Lipid droplet, NTR1 agonist)
COc1ccc(-c2nc3c(c4nnc(SC(C)C(=O)Nc5ccccc5)n24)COC(C)(C)C3)cc1 (configuration not stated)	Lipid droplet 66
O=C(Nc1nccs1)c1cc2sccc2n1Cc1ccc(F)cc1	MC4R ag barr 8.9 (no result: Lipid droplet)
CC1CCc2nc(NC(=O)CN3CCN(Cc4ccc5c(c4)OCO5)CC3)sc2C1 (configuration not stated)	MC4R ag barr 9.3
CN(CC(=O)Nc1cccc(F)c1)C(=O)Cc1n[nH]c(=O)c2ccccc12	none (no result: Lipid droplet)
Cc1ccc(C(CC(=O)O)NC(=O)CCNC(=O)c2ccco2)cc1 (configuration not stated)	none (no result: PREPL inhibitor, Lipid droplet)
C#CCOCCOCCOCCNc1nc(N2CCN(C(=O)CCCCCCCCCCNC(=O)[C@H](CO)n3cc(CCCCCN)nn3)CC2)nc(N2CCN(C(=O)CCCCCCCCCCNC(=O)[C@H](CCCN=C(N)N)n3cc(C[C@@H](C)CC)nn3)CC2)n1	PREPL inhibitor 64 (no result: Lipid droplet, HTR2A ag, MC4R antag cAMP, MC4R ag barr)
COC(=O)c1ccccc1NC(=O)CSCC(=O)Nc1ccccc1	HTR2A ag 18.0 (no result: Lipid droplet)
COC(=O)c1ccc(COc2ccc(F)cc2)o1	Lipid droplet 61 (no result: NTR1 agonist)
O=C(Nc1ccc(Br)c(C(F)(F)F)c1)c1ccc(C(F)(F)F)cc1	MC4R ag barr 8.5
CC(C)(C)c1ccc(C(O)c2ncc(-c3ccccc3F)[nH]2)cc1 (configuration not stated)	MC4R ag barr 8.2 (no result: PREPL inhibitor, Lipid droplet, NTR1 agonist)
O=C(Oc1ccc(-c2cnc3ccccc3n2)cc1)c1cc([N+](=O)[O-])ccc1Cl	MC4R antag cAMP 29.3 (no result: Lipid droplet)
O=C(CSc1c(F)c(F)cc(F)c1F)Nc1ccc(C2SCCS2)cc1	MC4R ag barr 8.5
O=C1c2c([N+](=O)[O-])cc([N+](=O)[O-])cc2S(=O)N1Cc1ccccc1 (configuration not stated)	none
Cc1ccc(Nc2nc(-c3ccccc3)c(CC(=O)O)s2)cc1	PREPL inhibitor 58
S=c1[nH]nc(-c2cc(-c3ccccc3)n[nH]2)n1/N=C/c1cccc(Cl)c1	none
CCOc1ccc(N2C(=O)CN(CC(=O)OC)C2=S)cc1	none
COc1cc(NC(=O)CN2CCC(Cc3ccccc3)CC2)c(C)cc1[N+](=O)[O-]	MC4R ag barr 9.5
CC1(C(=O)OCC(=O)NC(=O)NCc2ccccc2)CC1(Cl)Cl (configuration not stated)	none
CCC(C)(C)NC(=O)CN(C(=O)CCC(=O)Nc1nccs1)c1ccc(C)cc1	none
O=C(CBr)c1ccc([N+](=O)[O-])c(CS(=O)(=O)c2ccc(Cl)cc2)c1	MC4R antag cAMP 34
CCCCCNC(=O)C1C(=O)Nc2ccccc2C(=O)N1c1c(C)cccc1C (configuration not stated)	none (no result: PREPL inhibitor, Lipid droplet, MC4R antag cAMP, MC4R ag barr, NTR1 agonist)
O=C1Nc2ccccc2C1(c1ccccc1)c1ccccc1	MC4R ag barr 37 (no result: Lipid droplet)
CC(=O)Nc1sc(C)c(C)c1C(=O)OCC(=O)N(Cc1ccccc1)C(C)C	none (no result: Lipid droplet)
CN1CCN(c2ccc(NC(=O)c3ccc(-c4ccc(Cl)cc4)o3)cc2)CC1	MC4R ag barr 10
C[C@@H]1CN(c2c(F)c(N)c3c(=O)c(C(=O)O)cn(C4CC4)c3c2F)C[C@H](C)N1	none (no result: PREPL inhibitor, HTR2A ag, MC4R antag cAMP, MC4R ag barr, NTR1 agonist)
CCOC(=O)C1CCN(c2ccc([N+](=O)[O-])c(C(C)=O)c2)CC1	none
CN(N=Nc1ccc([N+](=O)[O-])cc1)c1ccccc1	MC4R ag barr 8.3
Cc1ccc(CN2C(=O)N/C(=C\c3ccc(N4CCOCC4)cc3)C2=O)cc1	PREPL inhibitor 70.7, MC4R ag barr 8.6
Cc1noc(C)c1C(=O)OCC(=O)C12CC3CC(CC(C3)C1)C2	none
S=C(Nc1ccc(Cl)c(Cl)c1)NC1CCN(Cc2ccccc2)CC1	MC4R ag barr 22.2
CCOc1cc(/C=C2/C(=O)ON=C2C)ccc1OCc1ccccc1F	NTR1 agonist 74.7 (no result: Lipid droplet)
Cc1ccc(CN2CCCC(CO)(Cc3ccccc3C)C2)s1 (configuration not stated)	none
O=C1C=CC(=O)N1c1ccc(OC(F)F)cc1	MC4R antag cAMP 37 (no result: NTR1 agonist)
COc1cccc(CN(C(=O)COc2ccc(Cl)cc2)C2CCS(=O)(=O)C2)c1 (configuration not stated)	none
Cc1cc(C)c(C2=Nn3c(C)nnc3SC2C)cc1C (configuration not stated)	none
N#Cc1ccc(OCC(=O)Nc2nc(-c3cccnc3)cs2)cc1	MC4R ag barr 9.1 (no result: Lipid droplet)
C[C@H]1CN(c2ccccc2)C(=O)[C@@H]1CC(=O)Nc1ccccc1	none (no result: PREPL inhibitor, Lipid droplet, NTR1 agonist)
O=C(Nc1ccc(S(=O)(=O)N2CCOCC2)cc1)c1cc(-c2cc(Cl)ccc2O)n[nH]1	MC4R ag barr 9.1
C/C(=N\Nc1nc2ccccc2[nH]1)c1ccc([N+](=O)[O-])cc1	MC4R ag barr 9.5
COc1cc2c(cc1OC)C(C)N(C(=O)Cn1ncc3c1-c1cc(C)ccc1OC3)CC2 (configuration not stated)	none
Nc1nonc1C(=O)NCCN=Cc1cc(Cc2ccccc2)cc(Br)c1O	MC4R ag barr 9.2 (no result: Lipid droplet)
CCc1ccc(NC(=O)CCc2nc3cccnc3n2Cc2ccc(OC)cc2)cc1	MC4R ag barr 8.5
Clc1ccc(-n2nnnc2-c2cnc(-c3ccncc3)nc2-c2cccs2)cc1	none
CC1CCCN(S(=O)(=O)c2ccc(NC(=O)Cn3nnc(-c4ccccc4F)n3)cc2)C1 (configuration not stated)	none
CCNC(=O)NC(=O)C(C)Oc1ccc(Br)cc1Br (configuration not stated)	none
COc1ccccc1CC(NC(C)=O)C(=O)NC1CCN(C(=O)c2ccc([N+](=O)[O-])cc2)CC1 (configuration not stated)	none
CCCn1c(N)c(Sc2ccccc2)c(=O)n(CCC)c1=O	HTR2A ag 18 (no result: Lipid droplet)
COc1ccc(CSc2nc3ccccc3c(=O)n2CCCN2CCOCC2)cc1F	none
Cc1ccc2nc(NC(=O)CSCc3ccccc3)sc2c1	MC4R ag barr 8.9
COc1cccc(-c2sc3cc(OC)c(OC)cc3c2-c2ccc(OCCN3CCCCC3)cc2)c1	MC4R ag barr 11 (no result: PREPL inhibitor, Lipid droplet)
COCCCNC(=O)CCCCCNS(=O)(=O)c1ccc(Br)cc1	none
C=CCn1c(=O)c2ccc(C(=O)NCc3ccccc3)cc2n(Cc2cccc(Cl)c2)c1=O	MC4R ag barr 9.5
Cc1cccnc1C(NC(=O)C1CCN(CCCc2ccccc2)CC1)c1ccc(Cl)cc1 (configuration not stated)	none (no result: PREPL inhibitor, Lipid droplet, NTR1 agonist)
N#CCC(CNc1ncc(C(F)(F)F)cc1Cl)OC(=O)c1ccc(Cl)cc1 (configuration not stated)	none (no result: Lipid droplet)
O=C(CN1CCC(Cc2ccccc2)CC1)NC(=O)NCc1ccccc1	MC4R ag barr 9.6
COc1ccc(N2CCN(C(=O)NCc3ccc(OC)c(OC)c3)CC2)cc1	none
C/C(CC(=O)Nc1ccccn1)=N\NC(=O)c1cccc(C)c1	MC4R antag cAMP 33.6
